Measured values taken from ChEMBL document CHEMBL1764983, “Structure-activity study to develop cationic lipid-conjugated haloperidol derivatives as a new class of anticancer therapeutics” (J Med Chem, 2011).
Activity calls are given as the source filed them. The calls are words filed in the database; no cut-off is given here.

What was measured:
MCF7 [1] = assay: Cytotoxicity against human MCF7 cells expressing sigma receptor at 0.5 to 50 uM after 48 hrs by MTT assay; type: functional, cell-based
Outline: (§1)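 MTT reduction assay. Cells grown in RPMI-1640 with 10% FBS at 37 °C, 5% CO₂, and used at 85-90% confluency. Seeded at 5000 cells/well 18-24 h ahead, then exposed continuously for 48 h in triplicate wells. Working solutions made in 10% FBS medium with DMSO ≤1%. Cells washed before MTT.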

MDA-MB-231 [2] = assay: Cytotoxicity against human MDA-MB-231 cells expressing sigma receptor at 0.5 to 50 uM after 48 hrs by MTT assay; type: functional, cell-based; outline: as §1
MCF7 [3] = assay: Induction of apoptosis in human MCF7 cells expressing sigma receptor assessed as early apoptotic cells using annexin V/propidium iodide staining at 5 uM after 24 hrs by flow cytometry (reference value: 0.92%); type: functional
B16-F10 [4] = assay: Induction of apoptosis in mouse B16F10 cells expressing sigma receptor assessed as early apoptotic cells using annexin V/propidium iodide staining at 5 uM after 24 hrs by flow cytometry (reference value: 0.92%); type: functional
COS-1 [5] = assay: Induction of apoptosis in against african green monkey COS1 cells expressing sigma receptor assessed as necrotic cells using annexin V/propidium iodide staining at 5 uM after 24 hrs by flow cytometry (reference value: 0.08%); type: cell-based; details: chlorocebus aethiops, cos-1, 24 h
B16-F10 [6] = assay: Induction of apoptosis in mouse B16F10 cells expressing sigma receptor assessed as late apoptotic cells using annexin V/propidium iodide staining at 5 uM after 24 hrs by flow cytometry (reference value: 1.21%); type: functional
HEK293 [7] = assay: Induction of apoptosis in human HEK293 cells expressing sigma receptor assessed as late apoptotic cells using annexin V/propidium iodide staining at 5 uM after 24 hrs by flow cytometry (reference value: […]); type: cell-based; details: hek293, 24 h
[8] = Induction of apoptosis in against african green monkey COS1 cells expressing sigma receptor assessed as viable cells using annexin V/propidium iodide staining at 5 uM after 24 hrs by flow cytometry (reference value: 99.82%); type: cell-based; details: chlorocebus aethiops, COS-1 cells expressing sigma receptor; read-out: Activity
COS-1 [9] = assay: Induction of apoptosis in against african green monkey COS1 cells expressing sigma receptor assessed as early apoptotic cells using annexin V/propidium iodide staining at 5 uM after 24 hrs by flow cytometry (reference value: 0.06%); type: cell-based; details: chlorocebus aethiops, cos-1, 24 h
COS-1 [10] = assay: Induction of apoptosis in against african green monkey COS1 cells expressing sigma receptor assessed as late apoptotic cells using annexin V/propidium iodide staining at 5 uM after 24 hrs by flow cytometry (reference value: 0.04%); type: cell-based; details: chlorocebus aethiops, cos-1, 24 h
HEK293 [11] = assay: Induction of apoptosis in human HEK293 cells expressing sigma receptor assessed as early apoptotic cells using annexin V/propidium iodide staining at 5 uM after 24 hrs by flow cytometry (reference value: […]); type: cell-based; details: hek293, 24 h
[12] = Induction of apoptosis in human HEK293 cells expressing sigma receptor assessed as viable cells using annexin V/propidium iodide staining at 5 uM after 24 hrs by flow cytometry (reference value: 99.76%); type: cell-based; details: read-out: Activity
MCF7 [13] = assay: Induction of apoptosis in human MCF7 cells expressing sigma receptor assessed as late apoptotic cells using annexin V/propidium iodide staining at 5 uM after 24 hrs by flow cytometry (reference value: 1.48%); type: functional
HEK293 [14] = assay: Induction of apoptosis in human HEK293 cells expressing sigma receptor assessed as necrotic cells using annexin V/propidium iodide staining at 5 uM after 24 hrs by flow cytometry (reference value: 0.06%); type: cell-based; details: hek293, 24 h
MCF7 [15] = assay: Induction of apoptosis in human MCF7 cells expressing sigma receptor assessed as necrotic cells using annexin V/propidium iodide staining at 5 uM after 24 hrs by flow cytometry (reference value: 0.27%); type: functional
MCF7 [16] = assay: Induction of apoptosis in human MCF7 cells expressing sigma receptor assessed as viable cells using annexin V/propidium iodide staining at 5 uM after 24 hrs by flow cytometry (reference value: 97.33%); type: functional
B16-F10 [17] = assay: Induction of apoptosis in mouse B16F10 cells expressing sigma receptor assessed as necrotic cells using annexin V/propidium iodide staining at 5 uM after 24 hrs by flow cytometry (reference value: 0.25%); type: functional
B16-F10 [18] = assay: Induction of apoptosis in mouse B16F10 cells expressing sigma receptor assessed as viable cells using annexin V/propidium iodide staining at 5 uM after 24 hrs by flow cytometry (reference value: 98.30%); type: functional
HUVEC [19] = assay: Induction of apoptosis in HUVEC assessed as increase of cleaved caspase 3 expression at 10 uM after 24 hrs by Western blotting; type: functional, cell-based; details: Homo sapiens
Outline: (§2)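 B16F10 cells (in RPMI) and HUVEC (passages 2-3, in EBM with bullet kit minus serum) exposed to 10 μM compound or left untreated for 24 h under charcoal-stripped serum conditions. Whole-cell lysates made in cold RIPA (pH 7.4) with phosphatase/protease inhibitors and 2 mM vanadate. SDS-PAGE gradient gel, PVDF transfer, probed for caspase 3, Bax, Bcl-2, Akt, pAkt and β-actin with HRP-chemiluminescence detection.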

B16-F10 [20] = assay: Induction of apoptosis in mouse B16F10 cells expressing sigma receptor assessed as phosphorylated Akt level at 10 uM after 24 hrs by Western blotting; type: functional, cell-based; outline: as §2
B16-F10 [21] = assay: Antitumor activity against mouse B16F10 cells expressing sigma receptor xenografted in C57BL6/J mouse assessed as increase of apoptotic region in tumor at 7.5 mg/kg, ip administered 5 times with gap 2 to 3 days by TUNEL assay; type: functional, organism-based; design: dose 7.5 mg/kg
Outline: (§3)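 Male C57BL6/J mice, 6-8 weeks old, given 2 × 10⁵ B16F10 cells s.c. in the lower right abdomen. From day 11, groups of four mice received 7.5 mg/kg i.p. in PBS with 10% DMSO, five injections 2-3 days apart. Tumours measured three times a week; volume = 0.5ab². Tumours excised on day 23, cut as 10 μm cryosections, fixed and fluorometric TUNEL-stained.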

COS-1 [22] = assay: Cytotoxicity against african green monkey COS1 cells expressing sigma receptor after 48 hrs by MTT assay; type: cell-based; details: Chlorocebus aethiops, COS-1, 48 h; outline: as §1
B16-F10 [23] = assay: Antitumor activity against mouse B16F10 cells expressing sigma receptor xenografted in C57BL6/J mouse assessed as tumor regression at 7.5 mg/kg, ip administered 5 times with gap 2 to 3 days; type: functional, organism-based; design: dose 7.5 mg/kg; outline: as §3
B16-F10 [24] = assay: Induction of apoptosis in mouse B16F10 cells expressing sigma receptor assessed as increase of cleaved caspase 3 expression at 10 uM after 24 hrs by Western blotting; type: functional, cell-based; outline: as §2
HUVEC [25] = assay: Induction of apoptosis in HUVEC assessed as phosphorylated Akt level at 10 uM after 24 hrs by Western blotting; type: functional, cell-based; details: Homo sapiens; outline: as §2
MCF7 [26] = assay: Cytotoxicity against human MCF7 cells expressing sigma receptor after 48 hrs by MTT assay; type: functional, cell-based; details: MCF7, 48 h; outline: as §1
B16-F10 [27] = assay: Induction of apoptosis in mouse B16F10 cells expressing sigma receptor assessed as decrease of Bcl-2 protein expression at 10 uM after 24 hrs by Western blotting; type: functional, cell-based; outline: as §2
B16-F10 [28] = assay: Induction of apoptosis in mouse B16F10 cells expressing sigma receptor assessed as increase of Bax protein expression at 10 uM after 24 hrs by Western blotting; type: functional, cell-based; outline: as §2
HUVEC [29] = assay: Induction of apoptosis in HUVEC assessed as increase of Bax/Bcl-2 protein ratio at 10 uM after 24 hrs by Western blotting; type: functional, cell-based; details: Homo sapiens; outline: as §2
B16-F10 [30] = assay: Cytotoxicity against mouse B16F10 cells expressing sigma receptor after 48 hrs by MTT assay; type: functional, cell-based; details: B16-F10, 48 h; outline: as §1
B16-F10 [31] = assay: Induction of apoptosis in mouse B16F10 cells expressing sigma receptor assessed as increase of Bax/Bcl-2 protein ratio at 10 uM after 24 hrs by Western blotting; type: functional, cell-based; outline: as §2
HEK293 [32] = assay: Cytotoxicity against human HEK293 cells expressing sigma receptor after 48 hrs by MTT assay; type: cell-based; details: HEK293, 48 h; outline: as §1
ZR-75-1 = assay: Cytotoxicity against human ZR-75-1 cells expressing sigma receptor after 48 hrs by MTT assay; type: functional, cell-based; details: ZR-75-1, 48 h; outline: as §1
MDA-MB-231 [33] = assay: Cytotoxicity against human MDA-MB-231 cells expressing sigma receptor after 48 hrs by MTT assay; type: functional, cell-based; details: MDA-MB-231, 48 h; outline: as §1
MCF7 [34] = assay: Cytotoxicity against sigma receptor depleted human MCF7 cells assessed as cell viability at 10 uM after 48 hrs by MTT assay in presence of siRNA treated for 4 hrs before compound challenge

SMILES | Activity (MCF7 [1]) | Activity (MDA-MB-231 [2]) | Activity (MCF7 [3]) [%] | Activity (B16-F10 [4]) [%] | Activity (COS-1 [5]) [%] | Activity (B16-F10 [6]) [%] | Activity (HEK293 [7]) [%] | viability at 24 h, 5 µM [8] [%] | Activity (COS-1 [9]) [%] | Activity (COS-1 [10]) [%] | Activity (HEK293 [11]) [%] | viability at 24 h, 5 µM [12] [%] | Activity (MCF7 [13]) [%] | Activity (HEK293 [14]) [%] | Activity (MCF7 [15]) [%] | Activity (MCF7 [16]) [%] | Activity (B16-F10 [17]) [%] | Activity (B16-F10 [18]) [%] | also measured
CCCC[N+](C)(CCCC)CC(=O)NCCC(=O)OC1(c2ccc(Cl)cc2)CCN(CCCC(=O)c2ccc(F)cc2)CC1 | Active | Active | – | – | – | – | – | – | – | – | – | – | – | – | – | – | – | – | –
CCCCCCCCCCCC[N+](C)(CCCCCCCCCCCC)CC(=O)NCCC(=O)OC1(c2ccc(Cl)cc2)CCN(CCCC(=O)c2ccc(F)cc2)CC1 | Active | Active | – | – | – | – | – | – | – | – | – | – | – | – | – | – | – | – | –
O=C(CCCN1CCC(O)(c2ccc(Cl)cc2)CC1)c1ccc(F)cc1 [HALOPERIDOL] | Active | Active | 0.51 | 0.29 | 0.17 | 0.95 | 0.18 | 99.6 | 0.11 | 0.16 | 0.11 | 99.6 | 1.74 | 0.07 | 0.09 | 97.66 | 1.58 | 97.17 | –
CCCCCCCC[N+](C)(CCCCCCCC)CC(=O)NCCC(=O)OC1(c2ccc(Cl)cc2)CCN(CCCC(=O)c2ccc(F)cc2)CC1.[Cl-] | Active | Active | 5.02 | 4.1 | 0.12 | 53.41 | 0.15 | 99.7 | 0.11 | 0.06 | 0.14 | 99.6 | 33.2 | 0.14 | 14.35 | 47.43 | 1.03 | 41.47 | Activity (HUVEC [19]): Active; Activity (B16-F10 [20]): Active; Activity (B16-F10 [21]): Active; IC50 (COS-1 [22]): 7000 nM; Activity (B16-F10 [23]): Active; Activity (B16-F10 [24]): Active; Activity (HUVEC [25]): Active; IC50 (MCF7 [26]): 2500 nM; Activity (B16-F10 [27]): Active; Activity (B16-F10 [28]): Active; Activity (HUVEC [29]): Active; IC50 (B16-F10 [30]): 2500 nM; Activity (B16-F10 [31]): Active; IC50 (HEK293 [32]): 7000 nM; IC50 (ZR-75-1): 2500 nM; IC50 (MDA-MB-231 [33]): 2500 nM; viability at 10 µM (MCF7 [34]): 25%
CCCCCCCCCCCCCCCC[N+](C)(CCCCCCCCCCCCCCCC)CC(=O)NCCC(=O)OC1(c2ccc(Cl)cc2)CCN(CCCC(=O)c2ccc(F)cc2)CC1 | Active | Active | – | – | – | – | – | – | – | – | – | – | – | – | – | – | – | – | –
